In ChEMBL document CHEMBL3244004, “Potential antitumor agents. 27. Quantitative structure--antileukemic (L1210) activity relationships for the omega-[4-(9-acridinylamino)phenyl]alkanoic acids” (J Med Chem, 1978):
The source made the active and inactive calls. The calls are words filed in the database; no cut-off is given here.

Tests used:
Mus musculus = assay: Toxicity in ip dosed C3H/DBA2F1 hybrid mouse allografted with mouse L1210 cells administered for 5 days measured up to 8 days; type: organism-based; conditions: in vivo
Method in brief: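 C3H/DBA2 F1 hybrid mice (18.5–22.5 g) bearing ip 10^5 L1210 cells were dosed ip once daily for 5 days, starting 24 h after inoculation, at 0.2 mL per dose. Doses were spaced 0.05 log units apart. Deaths before day 8 were taken as drug toxicity, and the dose lethal to 10% of animals (LD10) was derived.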

L1210 = assay: Antitumor activity against mouse L1210 cells allografted in C3H/DBA2F1 hybrid mouse assessed as maximum increase of host life span administered as ip for 5 days relative to control; type: functional
Method in brief: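 Mice (C3H/DBA2 F1 hybrid, 18.5–22.5 g; six per dose level) were inoculated ip with 10^5 L1210 cells. Ip treatment ran once daily on days 1–5, starting 24 h after inoculation, in 0.2 mL per dose. Doses were spaced 0.09 log units apart. ILS = T/C% − 100, significant if above 25%. Significant ILS values were regressed on log dose, and ILSmax was read at the LD10.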

[1] = Logarithmic function of the retardation factor value of compound by reverse phase chromatography analysis; type: physicochemical
Method in brief: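 Lipophilic-hydrophilic balance read by reversed-phase TLC, using a system described in an earlier report. R_m is calculated as log(1/R_f − 1). Each quoted figure is the mean of at least three determinations.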

SMILES	LD10 (Mus musculus) [mg/kg]	log(ILSmax) (L1210)	Rm [1]	ILSmax (L1210)
NC(=O)c1ccc(Nc2c3ccccc3nc3ccccc23)cc1	182	<1.3	-0.25	–
CN(C)C(=O)CCCc1ccc(Nc2c3ccccc3nc3ccccc23)cc1.Cl	52	<1.3	0.68	–
O=C(O)Cc1ccc(Nc2c3ccccc3nc3ccccc23)cc1	450	1.34	0.23	22%
O=C(O)c1ccc(Nc2c3ccccc3nc3ccccc23)cc1	72	2.11	0.27	130%
Cl.O=C(O)CCCCCCCCCc1ccc(Nc2c3ccccc3nc3ccccc23)cc1	75	1.88	0.86	75%
NC(=O)CCCCCCc1ccc(Nc2c3ccccc3nc3ccccc23)cc1	110	1.85	0.58	71%
CCCCS(=O)(=O)Nc1ccc(Nc2c3ccccc3nc3cc(NC(C)=O)ccc23)cc1	39	1.92	0.46	84%
CNc1ccc2c(Nc3ccc(NS(C)(=O)=O)cc3)c3ccccc3nc2c1.Cl	7	2.01	-0.01	103%
NS(=O)(=O)CCc1ccc(Nc2c3ccccc3nc3ccccc23)cc1	80	1.83	-0.2	68%
Cl.O=C(O)CCCCCCCCc1ccc(Nc2c3ccccc3nc3ccccc23)cc1	100	1.86	0.85	72%
CCCCCCS(=O)(=O)Nc1ccc(Nc2c3ccccc3nc3cc(NC(C)=O)ccc23)cc1	21	1.63	0.7	43%
CCc1cccc2c(Nc3ccc(CC(=O)O)cc3)c3ccccc3nc12	200	2.3	0.52	200%
CNc1ccc2c(Nc3ccc(OCCCC(=O)O)cc3)c3ccccc3nc2c1.Cl	> 500	>1.48	0.61	30%
Cl.O=C(O)CCCCCc1ccc(Nc2c3ccccc3nc3ccccc23)cc1	150	2.3	0.75	200%
CC(=O)Nc1ccc2c(Nc3ccc(CCCCCC(=O)O)cc3)c3ccccc3nc2c1.Cl	> 500	–	0.54	inactive
CS(=O)(=O)O.NC(=O)Cc1ccc(Nc2c3ccccc3nc3ccccc23)cc1	55	1.81	-0.33	64%
Cc1cccc2c(Nc3ccc(CC(=O)O)cc3)c3ccccc3nc12	95	1.9	0.3	80%
CS(=O)(=O)O.NC(=O)CCCCCc1ccc(Nc2c3ccccc3nc3ccccc23)cc1	125	1.99	0.41	97%
O=C(O)CCCCCCc1ccc(Nc2c3ccccc3nc3ccccc23)cc1	90	1.87	0.79	74%
CS(=O)(=O)Nc1ccc(Nc2c3ccccc3nc3ccccc23)cc1	66	–	0	131%
CNc1ccc2c(Nc3ccc(CCCC(=O)O)cc3)c3ccccc3nc2c1.Cl	400	1.54	0.67	35%
Cc1cccc2c(Nc3ccc(CCC(=O)O)cc3)c3ccccc3nc12	32	2.09	0.46	124%
CC(=O)Nc1ccc2c(=Nc3ccc(CCC(=O)O)cc3)c3ccccc3[nH]c2c1.Cl	145	<1.3	0.27	–
O=C(O)CCCCc1ccc(Nc2c3ccccc3nc3ccccc23)cc1	125	2.27	0.64	187%

SMILES	LD10 (Mus musculus) [mg/kg]	log(ILSmax) (L1210)	Rm [1]	ILSmax (L1210)
CS(=O)(=O)O.NC(=O)CCCCCCCc1ccc(Nc2c3ccccc3nc3ccccc23)cc1	120	1.72	0.68	53%
CCCCCS(=O)(=O)Nc1ccc(Nc2c3ccccc3nc3ccccc23)cc1.Cl	70	–	0.66	55%
Cl.O=C(O)CCCCCCCc1ccc(Nc2c3ccccc3nc3ccccc23)cc1	95	1.88	0.82	75%
CCCCCS(=O)(=O)Nc1ccc(Nc2c3ccccc3nc3cc(NC(C)=O)ccc23)cc1	40	1.78	0.59	61%
CCCCS(=O)(=O)Nc1ccc(Nc2c3ccccc3nc3ccccc23)cc1	350	–	0.56	66%
CCS(=O)(=O)Nc1ccc(Nc2c3ccccc3nc3ccccc23)cc1	330	–	0.25	98%
CC(=O)Nc1ccc2c(Nc3ccc(C(=O)O)cc3)c3ccccc3nc2c1.Cl	> 500	–	0.15	inactive
CCS(=O)(=O)Nc1ccc(Nc2c3ccccc3nc3cc(NC(C)=O)ccc23)cc1	28	2.06	0.1	115%
CS(=O)(=O)O.NC(=O)CCCCc1ccc(Nc2c3ccccc3nc3ccccc23)cc1	110	1.91	0.25	82%
Cl.O=S(=O)(Cc1ccc(Nc2c3ccccc3nc3ccccc23)cc1)Nc1ccccn1	370	2	-0.04	99%
CS(=O)(=O)O.NC(=O)CCCCCCCCc1ccc(Nc2c3ccccc3nc3ccccc23)cc1	60	1.4	0.77	25%
NS(=O)(=O)c1ccc(Nc2c3ccccc3nc3ccccc23)cc1	> 500	–	-0.57	inactive
Cl.O=C(O)CCCc1ccc(Nc2c3ccccc3nc3ccccc23)cc1	190	2.33	0.59	213%
CC(=O)Nc1ccc2c(Nc3ccc(NS(C)(=O)=O)cc3)c3ccccc3nc2c1	19	–	-0.12	145%
CCCCCCS(=O)(=O)Nc1ccc(Nc2c3ccccc3nc3ccccc23)cc1.Cl	120	–	0.75	35%
CCCS(=O)(=O)Nc1ccc(Nc2c3ccccc3nc3cc(NC(C)=O)ccc23)cc1	33	2.06	0.3	115%
Cl.NS(=O)(=O)Cc1ccc(Nc2c3ccccc3nc3ccccc23)cc1	62	1.72	-0.36	53%
CCCS(=O)(=O)Nc1ccc(Nc2c3ccccc3nc3ccccc23)cc1	350	–	0.43	82%
NC(=O)CCc1ccc(Nc2c3ccccc3nc3ccccc23)cc1	75	1.92	-0.17	84%
Cl.O=C(O)CCc1ccc(Nc2c3ccccc3nc3ccccc23)cc1	125	2.21	0.44	163%
CNc1ccc2c(Nc3ccc(NS(C)(=O)=O)cc3OC)c3ccccc3nc2c1.Cl	1.3	1.97	0.17	94%
CCc1cccc2c(Nc3ccc(CCC(=O)O)cc3)c3ccccc3nc12.Cl	200	2.11	0.66	130%
NC(=O)CCCc1ccc(Nc2c3ccccc3nc3ccccc23)cc1	85	2.09	0.09	122%
CCC(=O)Nc1ccc2c(Nc3ccc(NS(C)(=O)=O)cc3)c3ccccc3nc2c1	55	2.08	0.15	119%
